From ChEMBL document CHEMBL4422627, “Discovery of potent, orally bioavailable ERK1/2 inhibitors with isoindolin-1-one structure by structure-based drug design” (Eur J Med Chem, 2019)
pIC50: −log10 of the molar value. Blank lines part the entries; values can stand above or below the compound they belong to. The source made the active and inactive calls. The rule behind the calls is not given here.

Assays:
[1] = target: Mitogen-activated protein kinase 1 (Homo sapiens, UniProt P28482); test: Inhibition of ERK2 (unknown origin) using […] as substrate after 40 mins by ADP-Glo luminescence assay
Chain of Mitogen-activated protein kinase 1 (P28482 whole entry): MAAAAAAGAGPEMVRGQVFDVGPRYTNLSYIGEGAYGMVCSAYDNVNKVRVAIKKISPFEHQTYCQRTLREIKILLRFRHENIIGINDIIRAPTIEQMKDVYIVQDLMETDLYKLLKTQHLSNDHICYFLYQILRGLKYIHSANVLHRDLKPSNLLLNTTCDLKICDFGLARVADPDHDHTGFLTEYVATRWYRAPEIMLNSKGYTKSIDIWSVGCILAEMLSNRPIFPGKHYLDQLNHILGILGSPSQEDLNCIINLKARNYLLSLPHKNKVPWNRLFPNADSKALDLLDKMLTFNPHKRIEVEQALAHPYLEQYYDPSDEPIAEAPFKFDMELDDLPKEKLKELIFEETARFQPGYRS

K562 = test: Antiproliferative activity against human K562 cells after 72 hrs by MTT assay; format: functional, cell-based; conditions: K562, 72 h
[2] = target: Mitogen-activated protein kinase 3 (Homo sapiens, UniProt P27361); test: Inhibition of ERK1 (unknown origin) using […] as substrate after 40 mins by ADP-Glo luminescence assay
Chain of Mitogen-activated protein kinase 3 (P27361 whole entry): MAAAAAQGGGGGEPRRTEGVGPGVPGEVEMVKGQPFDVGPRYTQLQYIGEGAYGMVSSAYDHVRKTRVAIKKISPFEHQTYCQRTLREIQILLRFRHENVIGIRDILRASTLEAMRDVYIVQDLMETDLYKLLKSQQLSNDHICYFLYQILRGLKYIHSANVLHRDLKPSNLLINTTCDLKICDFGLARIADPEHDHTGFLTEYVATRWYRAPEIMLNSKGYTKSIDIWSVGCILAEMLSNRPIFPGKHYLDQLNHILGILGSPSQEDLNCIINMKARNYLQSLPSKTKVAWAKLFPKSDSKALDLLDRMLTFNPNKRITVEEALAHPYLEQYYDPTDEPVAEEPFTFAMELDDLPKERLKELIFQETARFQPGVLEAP

HCT-116 [3] = test: Antiproliferative activity against human HCT116 cells after 72 hrs by MTT assay; format: functional, cell-based; conditions: HCT-116, 72 h
WM 266-4 = test: Antiproliferative activity against human WM266.4 cells after 72 hrs by MTT assay; format: functional, cell-based; conditions: WM 266-4, 72 h
SW626 = test: Antiproliferative activity against human SW626 cells after 72 hrs by MTT assay; format: functional, cell-based; conditions: SW626, 72 h
COLO 205 = test: Antiproliferative activity against human COLO205 cells after 72 hrs by MTT assay; format: functional, cell-based; conditions: COLO 205, 72 h
[4] = Half life in Sprague-Dawley rat at 50 mg/kg, po by LC/MS/MS analysis; format: ADME, organism-based; conditions: in vivo
Procedure, shortened: (§1)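 Sprague-Dawley rats dosed intravenously at 5 mg/kg or orally at 50 mg/kg; pharmacokinetic parameters derived from the plasma concentration data.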

[5] = Cmax in Sprague-Dawley rat at 50 mg/kg, po by LC/MS/MS analysis; format: ADME, organism-based; parameters: dose 50 mg/kg, route oral; conditions: in vivo; procedure, shortened: as §1
[6] = AUC (0 to t) in Sprague-Dawley rat at 50 mg/kg, po by LC/MS/MS analysis; format: ADME, organism-based; conditions: in vivo; procedure, shortened: as §1
[7] = MRT (0 to t) in Sprague-Dawley rat at 50 mg/kg, po by LC/MS/MS analysis; format: ADME, organism-based; conditions: in vivo; procedure, shortened: as §1
[8] = Oral bioavailability in Sprague-Dawley rat at 50 mg/kg by LC/MS/MS analysis; format: ADME, organism-based; conditions: in vivo; procedure, shortened: as §1
HCT-116 [9] = test: Antitumor activity against human HCT116 cells xenografted in Balb/c nude mouse assessed as tumor growth inhibition at 50 mg/kg, po qd for 30 days and measured every 3 days by calliper method relative to control; format: functional; conditions: HCT-116, po, read-out: TGI
Procedure, shortened: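 Nude mice bearing HCT-116 xenografts; test article given as hydrochloride salt, 50 mg/kg orally once daily for 30 days; efficacy expressed as percent tumor growth inhibition.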

NCM460 = test: Cytotoxicity against human NCM460 cells assessed as reduction in cell viability at 10000 nM after 72 hrs by MTT assay; format: cell-based; conditions: ncm460, 72 h, 10 µM
HCT-116 [10] = test: Induction of apoptosis in human HCT116 cells assessed as early apoptotic cells at 1 uM after 72 hrs by annexin V-FITC and propidium iodide staining based flow cytometric analysis (reference value: 3.88%); format: functional
Procedure, shortened: (§2)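 HCT116 cells treated with compound, PI-stained, and analysed for apoptosis by flow cytometry; means ± SD of three independent experiments, each condition in triplicate.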

HCT-116 [11] = test: Induction of apoptosis in human HCT116 cells assessed as late apoptotic cells at 1 uM after 72 hrs by annexin V-FITC and propidium iodide staining based flow cytometric analysis (reference value: 1.20%); format: functional; procedure, shortened: as §2
HCT-116 [12] = test: Induction of apoptosis in human HCT116 cells assessed as necrotic cells at 1 uM after 72 hrs by annexin V-FITC and propidium iodide staining based flow cytometric analysis (reference value: 0.21%); format: functional; procedure, shortened: as §2
HCT-116 [13] = test: Induction of apoptosis in human HCT116 cells assessed as viable cells at 1 uM after 72 hrs by annexin V-FITC and propidium iodide staining based flow cytometric analysis (reference value: 94.3%); format: functional; conditions: HCT-116, 72 h, read-out: Activity; procedure, shortened: as §2
HCT-116 [14] = test: Cell cycle arrest in human HCT116 cells assessed as accumulation at G0/G1 phase at 1 uM after 72 hrs by annexin V-FITC and propidium iodide staining based flow cytometric analysis (reference value: 44.3%); format: functional
HCT-116 [15] = test: Cell cycle arrest in human HCT116 cells assessed as accumulation at G2/M phase at 1 uM after 72 hrs by annexin V-FITC and propidium iodide staining based flow cytometric analysis (reference value: 43.5%); format: functional
[16] = Toxicity against Balb/c nude mouse xenografted with human HCT116 cells assessed as reduction in body weight at 50 mg/kg, po qd for 30 days and measured every 3 days; format: organism-based; conditions: in vivo
Procedure, shortened: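 HCT-116 xenograft nude mice dosed at 50 mg/kg orally once daily for 30 days; body weight recorded every 3 days.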

HCT-116 [17] = test: Induction of apoptosis in human HCT116 cells assessed as increase in condense bright apoptotic nuclei formation at 1 uM by Hoechst 33258 staining-based assay; format: functional, cell-based
Procedure, shortened: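 After compound incubation, HCT116 cells stained with Hoechst 33258 and examined for condensed, bright apoptotic nuclei; n=3 per group.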

[18] = target: T1, Mitogen-activated protein kinase; ERK1/ERK2 (Homo sapiens) (UniProt P27361+P28482); test: Inhibition of ERK1/2 phosphorylation at Thr202/Tyr204 residues in human HCT116 cells by Western blot analysis; format: cell-based
T1 sequence (P27361 whole entry, looked up): as the sequence (P27361 whole entry) above
T1 sequence (P28482 whole entry, looked up): as the sequence (P28482 whole entry) above
Procedure, shortened: (§3)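 Phosphorylation of ERK1/2 and RSK in HCT116 cells measured by western blot over a range of compound concentrations; means ± SD of three independent experiments, each condition run in triplicate.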

[19] = target: T1, Mitogen-activated protein kinase; ERK1/ERK2 (Homo sapiens); test: Inhibition of ERK1/2 in human HCT116 cells assessed as reduction in RSK phosphorylation at Thr359/Ser363 residues by Western blot analysis; format: cell-based; procedure, shortened: as §3

Compound: Cn1nccc1Nc1nccc(-c2ccc3c(c2)C(=O)N(Cc2cccc(Cl)c2)C3)n1
pIC50 [1]: 8.46
pIC50 (K562): 5.54

Compound: O=C1c2cc(-c3ccnc(Nc4ccc(F)cc4)n3)ccc2CN1Cc1cccc(Cl)c1
pIC50 [1]: < 6.00

Compound: O=C1c2cc(-c3ccnc(NC4CCNCC4)n3)ccc2CN1C(CO)c1cccc(Cl)c1 (configuration not stated)
pIC50 [1]: < 6.00

Compound: O=C1c2cc(-c3ccnc(Nc4ccncc4)n3)ccc2CN1Cc1cccc(Cl)c1
pIC50 [1]: 7.44

Compound: O=C1c2cc(-c3ccnc(NC4CCC(O)CC4)n3)ccc2CN1C(CO)c1cccc(Cl)c1 (configuration not stated)
pIC50 [1]: 8.57

Compound: Cl.O=C1c2cc(-c3ccnc(NC4CCOCC4)n3)ccc2CN1Cc1cccc(Cl)c1
half-life [4]: 0.37 h
Cmax [5]: 747 ng/mL
AUC(0-t) [6]: 1280 ng·h/mL
MRT last [7]: 1.2 h
bioavailability [8]: 6.9%

Compound: O=C1c2cc(-c3ccnc(NC4CCOCC4)n3)ccc2CN1[C@H](CO)c1cccc(Cl)c1
pIC50 [1]: 9.10

Compound: O=C1c2cc(-c3ccnc(NC4CCOCC4)n3)ccc2CN1C(CO)c1ccc(Cl)cc1 (configuration not stated)
pIC50 [1]: 7.52

Compound: O=C1c2cc(-c3ccnc(NC4CCOC4)n3)ccc2CN1C(CO)c1cccc(Cl)c1 (configuration not stated)
pIC50 [1]: 8.27

Compound: O=C1c2cc(-c3ccnc(NC4CCOCC4)n3)ccc2CN1C(CO)c1ccc(Cl)c(Cl)c1 (configuration not stated)
pIC50 [1]: 8.51

Compound: Cn1nccc1Nc1nccc(-c2ccc3c(c2)C(=O)N(Cc2ccc(Cl)c(F)c2)C3)n1
pIC50 [1]: 8.25

Compound: O=C1c2cc(-c3ccnc(NC4CCOCC4)n3)ccc2CN1C(CO)c1cccc(Cl)c1 (configuration not stated) [listing 1 of 2 here]
inhibition in vivo at 50 mg/kg (HCT-116 [9]): 71%
pIC50 [1]: 9.15
pIC50 [2]: 8.82
pIC50 (HCT-116 [3]): 6.81
pIC50 (WM 266-4): 6.59
pIC50 (SW626): 6.61
pIC50 (COLO 205): 6.71
Activity (NCM460): Non-Toxic
Activity (HCT-116 [10]): 27.7%
Activity (HCT-116 [11]): 10.4%
Activity (HCT-116 [12]): 0.12%
viability at 1 µM (HCT-116 [13]): 61.3%
Activity (HCT-116 [14]): 58%
Activity (HCT-116 [15]): 29.5%
Activity [16]: Non-Toxic
pIC50 (K562): 5.50

Compound: O=C1c2cc(-c3ccnc(NC4CCOCC4)n3)ccc2CN1Cc1cccc(Cl)c1
pIC50 [1]: 8.80
pIC50 [2]: 8.48
pIC50 (HCT-116 [3]): 6.82
pIC50 (WM 266-4): 6.66
pIC50 (SW626): 6.59
pIC50 (COLO 205): 6.77
pIC50 (K562): 5.81

Compound: O=C1c2cc(-c3ccnc(NC4CCCCC4)n3)ccc2CN1C(CO)c1cccc(Cl)c1 (configuration not stated)
pIC50 [1]: 8.14

Compound: O=C1c2cc(-c3ccnc(NC4CCOCC4)n3)ccc2CN1C(CO)c1cccc(Cl)c1 (configuration not stated) [listing 2 of 2 here]
Activity (HCT-116 [17]): Active
inhibition [18]: Dose-dependent effect
inhibition [19]: Dose-dependent effect

Compound: Cn1nccc1Nc1nccc(-c2ccc3c(c2)C(=O)N(Cc2ccccn2)C3)n1
pIC50 [1]: < 6.00

Compound: O=C1c2cc(-c3ccnc(NC4CCOCC4)n3)ccc2CN1[C@@H](CO)c1cccc(Cl)c1
pIC50 [1]: 6.70

Compound: O=C1c2cc(-c3ccnc(NC4CCOCC4)n3)ccc2CN1Cc1ccc(Cl)c(F)c1
pIC50 [1]: 7.75

Compound: O=C1c2cc(-c3ccnc(NC4CCOCC4)n3)ccc2CN1Cc1ccc(Cl)cc1
pIC50 [1]: 7.45

Compound: Cc1cccc(CN2Cc3ccc(-c4ccnc(Nc5ccnn5C)n4)cc3C2=O)n1
pIC50 [1]: < 6.00

Compound: Cl.O=C1c2cc(-c3ccnc(NC4CCOCC4)n3)ccc2CN1C(CO)c1cccc(Cl)c1 (configuration not stated)
half-life [4]: 3.6 h
Cmax [5]: 1920 ng/mL
AUC(0-t) [6]: 8380 ng·h/mL
MRT last [7]: 3.4 h
bioavailability [8]: 22.5%

Compound: Cn1nccc1Nc1nccc(-c2ccc3c(c2)C(=O)N(Cc2cccnc2)C3)n1
pIC50 [1]: < 6.00

Compound: O=C1c2cc(-c3ccnc(NC4CCOCC4)n3)ccc2CN1Cc1ccc(F)c(Cl)c1
pIC50 [1]: 8.54

The next lines start with results.

pIC50 [1]: 7.59
Compound: Cn1ccc(Nc2nccc(-c3ccc4c(c3)C(=O)N(C(CO)c3cccc(Cl)c3)C4)n2)n1 (configuration not stated)

pIC50 [1]: 8.44
pIC50 [2]: 7.68
pIC50 (HCT-116 [3]): 6.83
pIC50 (SW626): 6.68
pIC50 (COLO 205): 6.69
pIC50 (K562): 5.56
Compound: Cn1cc(Nc2nccc(-c3ccc4c(c3)C(=O)N(Cc3cccc(Cl)c3)C4)n2)cn1
pIC50 (WM 266-4): 6.76

pIC50 [1]: 7.03
Compound: O=C1c2cc(-c3ccnc(Nc4ncco4)n3)ccc2CN1C(CO)c1cccc(Cl)c1 (configuration not stated)

pIC50 [1]: 6.20
Compound: Cn1cc(Nc2nccc(-c3ccc4c(c3)C(=O)N([C@@H](CO)c3cccc(Cl)c3)C4)n2)cn1

pIC50 [1]: 8.92
pIC50 [2]: 8.39
pIC50 (HCT-116 [3]): 6.70
pIC50 (SW626): 6.69
pIC50 (COLO 205): 6.64
pIC50 (K562): 5.42
Compound: Cn1cc(Nc2nccc(-c3ccc4c(c3)C(=O)N(C(CO)c3cccc(Cl)c3)C4)n2)cn1 (configuration not stated)
pIC50 (WM 266-4): 6.68
Activity (NCM460): Non-Toxic

pIC50 [1]: 7.95
Compound: CC(C)Nc1nccc(-c2ccc3c(c2)C(=O)N(C(CO)c2cccc(Cl)c2)C3)n1 (configuration not stated)

pIC50 [1]: 7.42
Compound: O=C1c2cc(-c3ccnc(NCCCO)n3)ccc2CN1C(CO)c1cccc(Cl)c1 (configuration not stated)

pIC50 [1]: 7.65
Compound: O=C1c2cc(-c3ccnc(Nc4nccs4)n3)ccc2CN1C(CO)c1cccc(Cl)c1 (configuration not stated)

pIC50 [1]: < 6.00
Compound: O=C1c2cc(-c3ccnc(NC4CCNC4)n3)ccc2CN1C(CO)c1cccc(Cl)c1 (configuration not stated)

pIC50 [1]: 7.70
Compound: Cn1nnnc1Nc1nccc(-c2ccc3c(c2)C(=O)N(C(CO)c2cccc(Cl)c2)C3)n1 (configuration not stated)

pIC50 [1]: 8.96
Compound: Cn1cc(Nc2nccc(-c3ccc4c(c3)C(=O)N([C@H](CO)c3cccc(Cl)c3)C4)n2)cn1

pIC50 [1]: 8.72
pIC50 [2]: 8.44
pIC50 (HCT-116 [3]): 6.60
pIC50 (SW626): 6.60
pIC50 (COLO 205): 6.60
pIC50 (K562): 5.53
Compound: Cn1nccc1Nc1nccc(-c2ccc3c(c2)C(=O)N(C(CO)c2cccc(Cl)c2)C3)n1 (configuration not stated)
pIC50 (WM 266-4): 6.66

pIC50 [1]: 7.75
Compound: O=C1c2cc(-c3ccnc(NCCO)n3)ccc2CN1C(CO)c1cccc(Cl)c1 (configuration not stated)
